Measured values published in ChEMBL document CHEMBL1138476 (J Med Chem, 2009).
pIC50, pKi: −log10 of the molar value. ≈ marks a conversion by molar mass, not a printed value.

Columns and labels:
Rattus norvegicus [1] = experiment: Ex vivo receptor occupancy of CRF receptor in rat brain at 3 mg/kg, po by [125I]sauvagine binding and autoradiography relative to control; assay type: functional
Procedure, shortened: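 Rats were given 0.3, 1, 3, 10 or 30 mg/kg po in 0.25% Methocel 60 min before sacrifice. Brains were removed, sectioned and frozen at −80 °C. Ex vivo CRF receptor binding gave occupancy relative to vehicle-treated rats, reported as mean ± SEM.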

Canis familiaris [2] = experiment: Effect on respiratory function in spontaneously breathing mongrel dog assessed as change in tidal volume at 5 mg/kg after intravenous infusion for 15 mins (RVb= 2.2+/-4.3 %); assay type: functional, Canis lupus familiaris
Rattus norvegicus [3] = experiment: Toxicity in rat assessed as time spent on rotarod at 3 mg/kg, po after 1 hr by rotarod test; assay type: organism-based; design: dose 3 mg/kg, route oral; settings: in vivo
Procedure, shortened: (§1)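 Rats, n = 8 per dose, dosed po in 0.25% Methocel 1 h before testing, at 0, 1.0, 3.0, 10, 30 and 100 mg/kg. Read-out is time on rotorod (s), mean ± SEM, compared with the vehicle (zero-dose) group.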

Canis familiaris [4] = experiment: Effect on respiratory function in spontaneously breathing mongrel dog assessed as change in heart rate at 5 mg/kg after intravenous infusion for 30 mins (RVb= -0.9+/-3.8 %); assay type: functional, Canis lupus familiaris
[5] = Cmax in rat at 5 mg/kg, po; assay type: ADME, organism-based; design: dose 5 mg/kg, route oral; settings: in vivo
Procedure, shortened: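 Rats (n = 3) received 1 mg/kg iv in 10% DMAC, 70% propylene glycol and deionized water, or 5 mg/kg orally in 0.5% methylcellulose.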

Canis familiaris [6] = experiment: Effect on respiratory function in spontaneously breathing mongrel dog assessed as change in minute volume at 5 mg/kg after intravenous infusion for 15 mins (RVb= -4.7+/-3.4 %); assay type: functional, Canis lupus familiaris
Adenosine receptor A1 = biological target: T1, Adenosine receptor A1 (Rattus norvegicus, UniProt P25099); experiment: Binding affinity to rat adenosine A1 receptor expressed in CHO cells; assay type: cell-based
T1 sequence (P25099 whole entry): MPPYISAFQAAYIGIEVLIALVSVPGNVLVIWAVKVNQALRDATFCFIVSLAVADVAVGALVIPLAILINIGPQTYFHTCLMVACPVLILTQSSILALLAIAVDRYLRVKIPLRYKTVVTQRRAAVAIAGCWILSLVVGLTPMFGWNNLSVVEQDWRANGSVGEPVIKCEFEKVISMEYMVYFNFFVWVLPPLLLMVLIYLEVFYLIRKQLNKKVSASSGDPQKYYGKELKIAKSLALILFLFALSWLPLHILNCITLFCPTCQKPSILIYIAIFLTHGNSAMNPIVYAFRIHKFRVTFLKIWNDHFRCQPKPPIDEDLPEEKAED
Procedure, shortened: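 Cloned rat adenosine A1 receptor transfected into CHO cells, part of a contracted screen.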

[7] = Volume of distribution at steady state in chimpanzee at 0.5 mg/kg, iv; assay type: ADME, organism-based, Pan troglodytes; design: dose 0.5 mg/kg, route intravenous; settings: in vivo, read-out: Vdss
Procedure, shortened: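 Single chimpanzee given 0.5 mg/kg iv over 10 min (0.2 mL/kg) in 10% DMAC, 70% propylene glycol and deionized water. EDTA blood taken predose, at 6, 15 and 30 min, and at 2 to 96 h.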

Rattus norvegicus [8] = experiment: Effect on acute renal function in rat assessed as change in urine chloride level per 100 gm body weight at 30 mg/kg, po (RVb= 95.3+/-11.6 mg/dl); assay type: functional
[9] = Lipophilicity log P of the compound; assay type: physicochemical; settings: octanol/water
[10] = Oral bioavailability in chimpanzee at 1 mg/kg; assay type: ADME, organism-based, Pan troglodytes; settings: in vivo
Procedure, shortened: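 Two alert chimpanzees were given 1 mg/kg po as a 1 mg/mL suspension in 50:50 (v/v) 0.5% methylcellulose and Tang orange juice containing 1% Tween-80. EDTA blood was taken predose and at 2–96 h. Bioavailability was calculated against a 0.5 mg/kg iv dose given to one animal.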

[11] = Aqueous solubility at pH 7.4; assay type: physicochemical; settings: aqueous medium
Procedure, shortened: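 Solubility measured in water at pH 7.4.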

Canis familiaris [12] = experiment: Effect on respiratory function in spontaneously breathing mongrel dog assessed as change in mean arterial pressure at 5 mg/kg after intravenous infusion for 60 mins (RVb= 5.1+/-3.5 %); assay type: functional, Canis lupus familiaris, Artery
[13] = Tmax in rat at 5 mg/kg, po; assay type: ADME, organism-based; design: dose 5 mg/kg, route oral; settings: in vivo
Procedure, shortened: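 Rats (n = 3) dosed iv at 1 mg/kg in 10% DMAC, 70% propylene glycol and deionized water, and orally at 5 mg/kg in 0.5% methylcellulose.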

Rattus norvegicus [14] = experiment: Toxicity in rat assessed as time spent on rotarod at 10 mg/kg, po after 1 hr by rotarod test; assay type: organism-based; design: dose 10 mg/kg, route oral; settings: in vivo; procedure, shortened: as §1
Rattus norvegicus [15] = experiment: Toxicity in rat assessed as total distance traveled at 100 mg/kg, po after 1 hr by spontaneous locomotor test; assay type: organism-based; design: dose 100 mg/kg, route oral; settings: in vivo
Procedure, shortened: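 Rat spontaneous locomotor activity test with oral dosing in 0.25% Methocel 1 h before testing, at doses up to 100 mg/kg. Values are mean ± SEM, with N rats per group, compared with the vehicle (zero-dose) group.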

[16] = Plasma concentration in spontaneously breathing dog at 5 mg/kg, iv after 6 mins; assay type: ADME, organism-based, Canis lupus familiaris; design: dose 5 mg/kg, route intravenous
Procedure, shortened: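 Spontaneously breathing, barbiturate-anesthetized mongrel dogs (n = 4) infused iv at 5.0 mg/kg over 6 min. Total pooled plasma concentrations taken at 6, 15, 30 and 60 min.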

Canis familiaris [17] = experiment: Effect on respiratory function in spontaneously breathing mongrel dog assessed as change in pulmonary compliance at 5 mg/kg after intravenous infusion for 6 mins (RVb= 6.0+/-4.2 %); assay type: functional, Canis lupus familiaris
Canis familiaris [18] = experiment: Effect on respiratory function in spontaneously breathing mongrel dog assessed as change in mean arterial pressure at 5 mg/kg after intravenous infusion for 30 mins (RVb= 4.0+/-3.0 %); assay type: functional, Canis lupus familiaris, Artery
Rattus norvegicus [19] = experiment: Effect on acute renal function in rat assessed as change in urine creatinine level per 100 gm body weight at 30 mg/kg, po (RVb= 16.2+/-3.3 mg/dl); assay type: functional
[20] = AUC (0 to infinity) in chimpanzee at 1 mg/kg, po; assay type: ADME, organism-based, Pan troglodytes; design: time infinity, dose 1 mg/kg, route oral; settings: plasma
Procedure, shortened: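 Chimpanzee PK. Oral: 1 mg/kg in two alert animals, given as a 1 mg/mL suspension in 50–50 (v/v) 0.5% methylcellulose/Tang orange juice with 1% Tween-80. IV: 0.5 mg/kg in one animal in 10% DMAC, 70% propylene glycol and deionized water, infused over 10 min (0.2 mL/kg). EDTA blood was taken predose and at 2–96 h; iv sampling added 6, 15 and 30 min.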

[21] = biological target: T2, Corticotropin-releasing factor receptor 1 (Rattus norvegicus, UniProt P35353); experiment: Antagonist activity at CRF1 receptor in rat pituitary cells assessed as inhibition of CRF-mediated ACTH production; assay type: functional, cell-based, Pituitary gland cell
T2 sequence (P35353 whole entry): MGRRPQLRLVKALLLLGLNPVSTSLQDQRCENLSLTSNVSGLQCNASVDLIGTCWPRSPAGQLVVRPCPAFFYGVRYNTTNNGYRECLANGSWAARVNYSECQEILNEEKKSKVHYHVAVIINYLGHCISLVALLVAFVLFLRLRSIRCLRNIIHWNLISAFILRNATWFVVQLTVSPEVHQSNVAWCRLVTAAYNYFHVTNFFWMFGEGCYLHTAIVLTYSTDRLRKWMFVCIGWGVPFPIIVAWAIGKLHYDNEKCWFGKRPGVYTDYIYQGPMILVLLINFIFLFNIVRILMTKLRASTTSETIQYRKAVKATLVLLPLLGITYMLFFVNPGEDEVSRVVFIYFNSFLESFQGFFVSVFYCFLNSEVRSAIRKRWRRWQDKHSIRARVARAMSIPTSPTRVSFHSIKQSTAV

CC[C@@H](C)Nc1nc(C)nc2c(-c3ccc(OC)nc3C)c(C)nn12 [PEXACERFONT]
Activity (Rattus norvegicus [1]): 59%
Activity (Canis familiaris [2]): 4.3%
Time (Rattus norvegicus [3]): 162 s
Activity (Canis familiaris [4]): -2.5%
Cmax [5]: 1260 nM
Activity (Canis familiaris [6]): 0.6%
pKi (Adenosine receptor A1): 5.58
Vd [7]: 4.2 L/kg
Activity (Rattus norvegicus [8]): 80 mmol/L
logP [9]: 4.32
bioavailability [10]: 49%
solubility [11]: 16 µg/mL (≈ 47 µM)
Activity (Canis familiaris [12]): 4%
Tmax [13]: 45 min
Time (Rattus norvegicus [14]): 158 s
Activity (Rattus norvegicus [15]): 4041 cm
concentration at 0.1 h [16]: 1790 nM
Activity (Canis familiaris [17]): -2.5%
Activity (Canis familiaris [18]): 6.2%
Activity (Rattus norvegicus [19]): 8 mg/dL
AUC(0-inf) [20]: 11.7 µM·h
pIC50 [21]: 6.89
